Data taken from ChEMBL document CHEMBL1134455, “Synthesis and evaluation of 4-fluoro-8-substituted-2,3,4,5-tetrahydro-1H-2-benzazapines as selective inhibitors of phenylethanolamine N-methyltransferase versus the alpha(2)-adrenoceptor” (J Med Chem, 2001).

What was measured:
[1] = Selectivity ratio (alpha2/PNMT)
[2] = biological target: T1, Adrenergic receptor alpha-2 (Rattus norvegicus, UniProt P22086+P19328+P22909); assay: Binding affinity to alpha-2 adrenergic receptor by displacement of [3H]clonidine; assay type: protein assay
T1 sequence (P22086 whole entry): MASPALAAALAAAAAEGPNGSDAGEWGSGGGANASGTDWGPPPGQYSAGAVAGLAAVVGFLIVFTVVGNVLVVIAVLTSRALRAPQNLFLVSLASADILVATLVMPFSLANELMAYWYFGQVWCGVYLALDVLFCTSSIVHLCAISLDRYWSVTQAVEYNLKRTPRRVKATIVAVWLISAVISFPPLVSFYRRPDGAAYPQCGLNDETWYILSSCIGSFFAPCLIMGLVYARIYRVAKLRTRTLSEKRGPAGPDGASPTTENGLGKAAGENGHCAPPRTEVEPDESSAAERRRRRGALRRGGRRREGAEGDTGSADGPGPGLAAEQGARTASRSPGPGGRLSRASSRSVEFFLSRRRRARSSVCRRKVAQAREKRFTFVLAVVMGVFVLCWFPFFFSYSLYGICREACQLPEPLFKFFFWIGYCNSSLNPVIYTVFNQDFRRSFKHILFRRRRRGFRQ
T1 sequence (P19328 whole entry): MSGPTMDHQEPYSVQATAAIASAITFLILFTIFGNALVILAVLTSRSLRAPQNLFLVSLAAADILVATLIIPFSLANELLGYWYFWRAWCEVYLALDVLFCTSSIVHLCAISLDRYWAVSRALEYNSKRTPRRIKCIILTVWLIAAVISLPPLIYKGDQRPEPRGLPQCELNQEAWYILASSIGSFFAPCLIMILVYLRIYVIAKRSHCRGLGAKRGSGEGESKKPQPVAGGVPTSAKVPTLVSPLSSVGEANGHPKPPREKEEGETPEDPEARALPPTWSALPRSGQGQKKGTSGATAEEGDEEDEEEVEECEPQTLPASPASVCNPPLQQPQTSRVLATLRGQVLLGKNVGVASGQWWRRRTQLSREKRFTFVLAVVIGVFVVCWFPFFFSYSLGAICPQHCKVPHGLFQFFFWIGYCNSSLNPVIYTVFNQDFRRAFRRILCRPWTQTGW
T1 sequence (P22909 whole entry): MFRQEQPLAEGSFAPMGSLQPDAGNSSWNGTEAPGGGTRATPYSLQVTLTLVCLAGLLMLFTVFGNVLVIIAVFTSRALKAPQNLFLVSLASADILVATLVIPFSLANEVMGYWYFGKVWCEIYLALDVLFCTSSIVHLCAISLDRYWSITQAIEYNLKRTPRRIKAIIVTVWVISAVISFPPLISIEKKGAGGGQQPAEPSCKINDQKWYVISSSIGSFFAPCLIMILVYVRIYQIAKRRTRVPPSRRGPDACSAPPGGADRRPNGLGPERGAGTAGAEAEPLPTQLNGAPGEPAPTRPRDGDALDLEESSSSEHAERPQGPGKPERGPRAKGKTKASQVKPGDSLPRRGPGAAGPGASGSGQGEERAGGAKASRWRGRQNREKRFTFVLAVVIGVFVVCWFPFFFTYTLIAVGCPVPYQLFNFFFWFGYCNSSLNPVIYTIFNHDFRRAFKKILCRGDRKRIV
Outline: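 Male Sprague Dawley rat cortex homogenized, washed thrice by centrifugation in 50 mM Tris/HCl pH 7.7. Incubated with [3H]clonidine (final 2.0 nM) and varied inhibitor concentrations, 25 °C 30 min; GF/B filtration, scintillation counting. Nonspecific binding with 2 uM phentolamine. IC50 by log-probit analysis, converted to Ki via Cheng–Prusoff (Hill coefficients near one).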

[3] = biological target: T2, Phenylethanolamine N-methyltransferase (Bos taurus, UniProt P10938); assay: Ability to inhibit phenylethanolamine N-methyl-transferase (PNMT)
T2 sequence (P10938 whole entry): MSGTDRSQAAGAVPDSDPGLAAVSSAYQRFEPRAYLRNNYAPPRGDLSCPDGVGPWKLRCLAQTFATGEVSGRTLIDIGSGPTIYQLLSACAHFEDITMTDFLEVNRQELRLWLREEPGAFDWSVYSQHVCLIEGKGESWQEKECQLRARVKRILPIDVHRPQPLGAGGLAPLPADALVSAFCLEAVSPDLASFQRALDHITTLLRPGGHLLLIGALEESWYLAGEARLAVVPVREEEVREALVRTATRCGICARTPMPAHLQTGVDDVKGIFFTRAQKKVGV

Row | Compound | Selectivity [1] | Ki [2] [nM] | Ki [3] [nM]
1 | O=[N+]([O-])c1ccc2c(c1)CNC(CF)C2 (stereo not given) | 140 | – | –
2 | FCC1Cc2ccc(Br)cc2CN1 (stereo not given) | 10 | – | –
3 | O=[N+]([O-])c1ccc2c(c1)CNCC(O)C2 (stereo not given) | 130 | 680000 | 5300
4 | O=[N+]([O-])c1ccc2c(c1)CNCC2CF (stereo not given) | 17 | 35000 | 2100
5 | Clc1ccc2c(c1Cl)CNCC2 | 0.095 | – | –
6 | NS(=O)(=O)c1ccc2c(c1)CNC(CO)C2 (stereo not given) | 4100 | – | –
7 | N#Cc1ccc2c(c1)CNC(CF)C2 (stereo not given) | 420 | – | –
8 | N#Cc1ccc2c(c1)CNCC(F)C2 (stereo not given) | 77 | 100000 | 1300
9 | NS(=O)(=O)c1ccc2c(c1)CNC(CF)C2 (stereo not given) | 1000 | – | –
10 | O=[N+]([O-])c1ccc2c(c1)CNCC(F)C2 (stereo not given) | 940 | 510000 | 540
11 | FC1CNCc2ccccc2C1 (stereo not given) | 47 | 93000 | 2000
12 | FC1CNCc2cc(Br)ccc2C1 (stereo not given) | 130 | 49000 | 390
13 | COc1ccc2c3c([nH]c2c1)C=NCC3 | 4.4 | – | –
